Reference: ChEMBL document CHEMBL3097996, “Rational design and synthesis of topoisomerase I and II inhibitors based on oleanolic acid moiety for new anti-cancer drugs” (Bioorg Med Chem, 2014)
Activity calls are given as the source filed them. The calls are words filed in the database; no cut-off is given here.

Experiments:
[1] = target: T1, DNA topoisomerase 1 (Homo sapiens) (UniProt P11387); test: Inhibition of topoisomerase 1 (unknown origin)-mediated relaxation of supercoiled plasmid DNA assessed as concentration of the compound exhibiting activity of 100 uM camptothecin after 30 mins by agarose gel electrophoresis
T1 sequence (whole entry): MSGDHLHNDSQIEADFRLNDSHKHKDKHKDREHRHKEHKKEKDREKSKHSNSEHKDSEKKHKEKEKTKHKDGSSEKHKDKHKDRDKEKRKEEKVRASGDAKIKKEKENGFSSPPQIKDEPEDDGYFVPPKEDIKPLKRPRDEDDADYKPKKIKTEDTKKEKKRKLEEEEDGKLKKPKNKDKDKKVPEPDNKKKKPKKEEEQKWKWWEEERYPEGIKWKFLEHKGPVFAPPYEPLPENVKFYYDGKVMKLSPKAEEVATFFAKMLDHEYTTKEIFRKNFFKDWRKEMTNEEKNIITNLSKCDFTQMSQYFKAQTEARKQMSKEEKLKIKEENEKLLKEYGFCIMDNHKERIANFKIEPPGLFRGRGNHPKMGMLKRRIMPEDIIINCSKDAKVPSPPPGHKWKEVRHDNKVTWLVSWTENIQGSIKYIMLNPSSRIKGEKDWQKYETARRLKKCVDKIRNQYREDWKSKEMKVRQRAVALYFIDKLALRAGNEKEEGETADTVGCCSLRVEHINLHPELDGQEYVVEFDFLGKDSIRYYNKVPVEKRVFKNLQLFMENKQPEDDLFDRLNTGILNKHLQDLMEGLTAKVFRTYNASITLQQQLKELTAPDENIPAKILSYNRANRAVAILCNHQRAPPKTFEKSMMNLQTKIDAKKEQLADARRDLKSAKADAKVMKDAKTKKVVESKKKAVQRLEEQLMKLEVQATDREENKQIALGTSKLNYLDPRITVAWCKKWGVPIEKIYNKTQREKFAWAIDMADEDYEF

[2] = target: DNA topoisomerase 2-alpha (Homo sapiens) (UniProt P11388); test: Inhibition of topoisomerase 2 (unknown origin)-mediated kinetoplast DNA decatenation assessed as concentration of the compound exhibiting activity of 100 uM etoposide after 30 mins by agarose gel electrophoresis
[3] = target: DNA topoisomerase 2-alpha (Homo sapiens) (UniProt P11388); test: Inhibition of topoisomerase 2 (unknown origin)-mediated kinetoplast DNA decatenation assessed as intensity of supercoiled DNA after 30 mins by agarose gel electrophoresis relative to etoposide
Outline: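 kDNA with 2 U topoisomerase II, 37 °C for 30 min, then proteinase K for 15 min at 37 °C and a 1% agarose TAE gel at 1 V/cm. Supercoiled-DNA band intensity was measured, and each compound's value was standardized by dividing it by the etoposide value.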

[4] = target: T1, DNA topoisomerase 1 (Homo sapiens); test: Inhibition of topoisomerase 1 (unknown origin)-mediated relaxation of supercoiled plasmid DNA assessed as intensity of supercoiled DNA after 30 mins by agarose gel electrophoresis relative to camptothecin
Outline: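 Topo I (2 U) relaxation of 250 ng supercoiled plasmid at pH 7.9 in Tris/NaCl/EDTA/BSA/spermidine/glycerol buffer, 37 °C for 30 min, with matched DMSO. Stopped with SDS, proteinase K digestion, 1% agarose TAE gel, ethidium stain. Supercoiled-band intensity of each compound is divided by that of the camptothecin control.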

[5] = target: DNA topoisomerase 2-alpha (Homo sapiens) (UniProt P11388); test: Inhibition of topoisomerase 2 (unknown origin)-mediated kinetoplast DNA decatenation at 100 uM after 30 mins by agarose gel electrophoresis
[6] = target: T1, DNA topoisomerase 1 (Homo sapiens); test: Inhibition of topoisomerase 1 (unknown origin)-mediated relaxation of supercoiled plasmid DNA at 100 uM after 30 mins by agarose gel electrophoresis

Chain of DNA topoisomerase 2-alpha (Homo sapiens) (P11388 whole entry): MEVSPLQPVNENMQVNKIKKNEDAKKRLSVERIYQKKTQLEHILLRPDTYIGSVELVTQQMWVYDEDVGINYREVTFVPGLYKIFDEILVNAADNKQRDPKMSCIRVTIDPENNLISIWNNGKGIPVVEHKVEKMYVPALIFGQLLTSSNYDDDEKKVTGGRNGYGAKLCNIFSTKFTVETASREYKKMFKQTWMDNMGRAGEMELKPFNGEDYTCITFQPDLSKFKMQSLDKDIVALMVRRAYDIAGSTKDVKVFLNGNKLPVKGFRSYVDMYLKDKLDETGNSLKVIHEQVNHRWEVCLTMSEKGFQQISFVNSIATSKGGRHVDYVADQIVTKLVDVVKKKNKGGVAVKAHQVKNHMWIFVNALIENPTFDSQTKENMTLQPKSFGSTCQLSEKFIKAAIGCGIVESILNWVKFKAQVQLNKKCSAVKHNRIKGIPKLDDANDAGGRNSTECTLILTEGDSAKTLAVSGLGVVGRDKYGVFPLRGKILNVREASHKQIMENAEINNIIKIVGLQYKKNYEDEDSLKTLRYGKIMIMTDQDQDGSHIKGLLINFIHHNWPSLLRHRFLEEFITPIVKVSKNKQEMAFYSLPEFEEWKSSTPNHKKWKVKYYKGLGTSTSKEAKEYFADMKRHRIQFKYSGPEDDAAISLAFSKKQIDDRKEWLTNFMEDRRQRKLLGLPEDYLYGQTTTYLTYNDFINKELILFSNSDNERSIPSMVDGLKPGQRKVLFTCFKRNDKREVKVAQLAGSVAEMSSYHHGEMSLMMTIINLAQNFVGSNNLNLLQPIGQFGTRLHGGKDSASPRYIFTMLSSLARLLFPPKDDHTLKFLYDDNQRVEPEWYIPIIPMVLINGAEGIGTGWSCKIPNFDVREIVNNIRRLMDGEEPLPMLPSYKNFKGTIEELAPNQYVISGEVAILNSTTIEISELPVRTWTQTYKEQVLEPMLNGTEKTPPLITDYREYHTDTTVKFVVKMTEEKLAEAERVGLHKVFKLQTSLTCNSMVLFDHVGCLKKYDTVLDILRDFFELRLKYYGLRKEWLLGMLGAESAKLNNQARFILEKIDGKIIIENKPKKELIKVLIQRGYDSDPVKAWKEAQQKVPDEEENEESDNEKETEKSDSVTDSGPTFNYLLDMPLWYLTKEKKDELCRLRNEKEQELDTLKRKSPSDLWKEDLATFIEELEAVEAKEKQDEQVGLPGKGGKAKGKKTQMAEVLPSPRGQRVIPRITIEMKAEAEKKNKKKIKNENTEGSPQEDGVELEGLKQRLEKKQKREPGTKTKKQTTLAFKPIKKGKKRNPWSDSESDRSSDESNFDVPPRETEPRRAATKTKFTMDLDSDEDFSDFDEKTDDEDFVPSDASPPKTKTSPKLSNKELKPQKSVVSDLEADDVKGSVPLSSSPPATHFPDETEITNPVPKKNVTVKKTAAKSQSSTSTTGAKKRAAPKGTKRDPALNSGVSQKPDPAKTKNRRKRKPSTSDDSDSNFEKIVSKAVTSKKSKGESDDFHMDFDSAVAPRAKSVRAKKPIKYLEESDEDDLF

Row | Compound | Activity [1] [µM] | Activity [2] [µM] | fold change (FC) [3] | fold change (FC) [4] | inhibition [5] | inhibition [6]
1 | CC1(C)CC[C@]2(C(=O)O)CC[C@]3(C)C(=CC[C@@H]4[C@@]5(C)CC[C@H](OC(=O)NCc6ccccc6)C(C)(C)[C@@H]5CC[C@]43C)[C@@H]2C1 | 16.1 | 68 | 1.12 | 1.64 |  | 
2 | CC1(C)CC[C@]2(C(=O)O)CC[C@]3(C)C(=CC[C@@H]4[C@@]5(C)CC[C@H](OS(=O)(=O)c6ccccc6)C(C)(C)[C@@H]5CC[C@]43C)[C@@H]2C1 |  |  | 0.92 | 0.54 |  | 
3 | CC1(C)CC[C@]2(C(=O)NCc3ccccc3)CC[C@]3(C)C(=CC[C@@H]4[C@@]5(C)CC[C@H](OC(=O)NCc6ccccc6)C(C)(C)[C@@H]5CC[C@]43C)[C@@H]2C1 | 25.4 | 57 | 1.21 | 1.42 |  | 
4 | COc1cc([C@@H]2c3cc4c(cc3[C@@H](O[C@@H]3O[C@@H]5CO[C@@H](C)O[C@H]5[C@H](O)[C@H]3O)[C@H]3COC(=O)[C@H]23)OCO4)cc(OC)c1O |  |  |  |  | Active | 
5 | CC1(C)CC[C@]2(C(=O)Nc3cccc4ccccc34)CC[C@]3(C)C(=CC[C@@H]4[C@@]5(C)CC[C@H](OC(=O)Nc6cccc7ccccc67)C(C)(C)[C@@H]5CC[C@]43C)[C@@H]2C1 | 17.4 |  | 1.07 | 1.55 | Active | 
6 | CC1(C)CC[C@]2(C(=O)O)CC[C@]3(C)C(=CC[C@@H]4[C@@]5(C)CC[C@H](O)C(C)(C)[C@@H]5CC[C@]43C)[C@@H]2C1 | 265 | 276 | 0.74 | 0.84 |  | 

Results, then the compound that gave them:

Row | Activity [1] [µM] | Activity [2] [µM] | fold change (FC) [3] | fold change (FC) [4] | inhibition [5] | inhibition [6] | Compound
7 |  |  | 1.07 | 0.98 | Active | Active | CC1(C)CC[C@]2(C(=O)NCc3ccccc3)CC[C@]3(C)C(=CC[C@@H]4[C@@]5(C)CC[C@H](O)C(C)(C)[C@@H]5CC[C@]43C)[C@@H]2C1
8 | 23.1 |  | 0.91 | 1.36 |  |  | CC1(C)CC[C@]2(C(=O)NS(=O)(=O)c3ccccc3)CC[C@]3(C)C(=CC[C@@H]4[C@@]5(C)CC[C@H](OC(=O)NS(=O)(=O)c6ccccc6)C(C)(C)[C@@H]5CC[C@]43C)[C@@H]2C1
9 | 15.2 | 53 | 1.26 | 1.57 |  |  | C=CCNC(=O)O[C@H]1CC[C@]2(C)[C@H]3CC=C4[C@@H]5CC(C)(C)CC[C@]5(C(=O)O)CC[C@@]4(C)[C@]3(C)CC[C@H]2C1(C)C
10 |  | 46.5 | 1.21 | 0.79 |  |  | CC1(C)CC[C@]2(C(=O)O)CC[C@]3(C)C(=CC[C@@H]4[C@@]5(C)CC[C@H](OC(=O)Nc6ccc(-c7ccccc7)cc6)C(C)(C)[C@@H]5CC[C@]43C)[C@@H]2C1
11 |  |  | 1.03 | 0.4 | Active |  | CC1(C)CC[C@]2(C(=O)O)CC[C@]3(C)C(=CC[C@@H]4[C@@]5(C)CC[C@H](OC(=O)Nc6cccc7ccccc67)C(C)(C)[C@@H]5CC[C@]43C)[C@@H]2C1
